Bioassay records: PubChem, The Scripps Research Institute Molecular Screening Center
PAFAH1B2 inh: PAFAH1B2 enzyme inhibitors, primary screen, biochemical, fluorescence polarization, human. Platelet-activating factor acetylhydrolase IB subunit alpha2 (Homo sapiens), P68402. recombinant PAFAH1B2, FP-rhodamine activity probe. inhibition, % at 3.39 µM. actives 1.2% (n = 340,000). AID 492953, 2010;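 active means inhibition above the mean of all tested compounds plus 3 SD, cut at about 24% in these data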;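 further: 0% = enzyme with DMSO and 100% = wells lacking PAFAH1B2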
PAFAH2 FP inh: PAFAH2 enzyme inhibitors, primary screen, biochemical, fluorescence polarization, human; actives 0.99% (n = 340,000); recombinant PAFAH2, FP-rhodamine activity probe; inhibition, % at 3.39 µM; Platelet-activating factor acetylhydrolase 2, cytoplasmic (Homo sapiens), Q99487; AID 492956, 2010;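 active means inhibition above the mean over all tested compounds plus 3 SD, cut at about 30% in these data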;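 further: inhibitors block probe labeling of enzyme so polarization drops; 0% = enzyme with DMSO and 100% = wells lacking PAFAH2 protein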
pPAFAH FP inh: pPAFAH enzyme inhibitors, primary screen, biochemical, fluorescence polarization, human; Platelet-activating factor acetylhydrolase (Homo sapiens), Q13093; recombinant pPAFAH, FP-rhodamine probe fluorescence polarization; inhibition, % at 3.39 µM; actives 1.5% (n = 330,000); AID 463082, 2010;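 active means inhibition above the mean inhibition across the screen plus 3 SD, cut at about 25% in these data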;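 further: inhibitors block binding of the rhodamine activity-based probe so polarization drops; 0% = enzyme with DMSO and 100% = wells lacking pPAFAH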
mABHD4 FP: ABHD4 inhibitors, primary screen, biochemical, fluorescence polarization, mouse | (Lyso)-N-acylphosphatidylethanolamine lipase (Mus musculus), Q8VD66 | purified mABHD4, FP-Rh probe fluorescence polarization | inhibition, % at 8.92 µM | actives 0.54% (n = 370,000);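 active means inhibition exceeding the mean over every tested compound plus 3 SD, cut at about 30% in these data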;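 further: 0% = plate median of compound wells and 100% = S159A mutant with DMSO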
Target sequence (Q8VD66 whole entry, looked up): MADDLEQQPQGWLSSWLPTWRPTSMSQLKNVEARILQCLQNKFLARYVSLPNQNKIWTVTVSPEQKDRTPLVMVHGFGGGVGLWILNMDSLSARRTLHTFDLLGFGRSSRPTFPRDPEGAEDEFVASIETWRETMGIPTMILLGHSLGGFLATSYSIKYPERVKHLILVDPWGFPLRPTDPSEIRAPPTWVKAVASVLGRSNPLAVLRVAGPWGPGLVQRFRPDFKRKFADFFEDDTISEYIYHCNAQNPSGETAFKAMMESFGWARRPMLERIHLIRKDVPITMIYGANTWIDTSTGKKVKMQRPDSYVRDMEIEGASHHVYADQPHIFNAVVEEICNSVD
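system = mouse ABHD4 enzyme, wild type | medium = HEPES pH 7.0, NaCl, Pluronic buffer | also added = FP-Rh probe | incubation = Enzyme–compound pre-incubation 45 min, then probe 60 min, both 25 °C | technique = fluorescence polarization, excitation 525 nm, emission 598 nm, BODIPY TMR filters | controls = S159A mutant high control, sample median low control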
PAFAH1B3 inh: PAFAH1B3 enzyme inhibitors, primary screen, biochemical, fluorescence polarization, human | Platelet-activating factor acetylhydrolase IB subunit alpha1 (Homo sapiens), Q15102 | recombinant PAFAH1B3, FP-rhodamine probe | actives 0.28% (n = 340,000) | AID 492972, 2010 | inhibition, % at 3.39 µM;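 active means inhibition above the screen-wide average of all tested compounds plus 3 SD, cut at about 25% in these data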;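 further: 0% = enzyme with DMSO only and 100% = wells lacking PAFAH1B3 protein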
HTRA1 inhibitor: HTRA1 serine protease inhibitors, primary screen, biochemical, fluorescence polarization, HTS. recombinant HTRA1, FP-rhodamine activity-based probe. AID 504803, 2011. inhibition, % at 5.96 µM. actives 0.5% (n = 340,000). Q92743; in the data active means inhibition above about 36%;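 further: 0% = enzyme with DMSO and 100% = wells lacking enzyme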
ABHD4 confirm: ABHD4 inhibitors, retest, confirmation, biochemical, fluorescence polarization, mouse; shares compounds with mABHD4 FP; inhibition, % at 8.92 µM; actives 55% (n = 1,800); purified mABHD4, FP-Rh probe fluorescence polarization;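 active means mean inhibition across replicates above the hit cutoff set in the primary screen, cut at about 30% in these data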;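 further: 0% = wild-type ABHD4 with DMSO and 100% = catalytically dead S159A mutant with DMSO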
* hit, by the source's call; . = no result shown. Hits are enriched below; roughly 2.8% of the tested compounds scored in any of these assays.

SMILES	PAFAH1B2 inh	PAFAH2 FP inh	pPAFAH FP inh	mABHD4 FP	PAFAH1B3 inh	HTRA1 inhibitor	ABHD4 confirm
CC(C)CCNC(=O)c1ccc2c(SCC(=O)O)c3c(nc2c1)CCC3	3.5	-0.8	3.5	45.6*	3.1	-10.4	9.4
CCCCN1C(=O)/C(=C/C=C2\SCCN2C)SC1=S	-1.0	23.3	.	32.8*	0.4	11.0	20.1
O=C(CCN1C(=O)C2C3C=CC(C3)C2C1=O)NC1CCCCC1 (stereo unspecified)	5.0	1.2	0.6	88.1*	2.1	-3.0	0.1
C=C(C)C(=O)Oc1ccc(N=Nc2ccc(C)cc2)ccc1=O	.	.	.	50.4*	.	.	59.2*
CCCC1CCC2(CCC(=O)N2CCOC)CC1 (stereo unspecified)	.	.	.	-1.1	.	.	.
Nc1ccc(Br)c2cccnc12	-0.7	8.6	10.1	39.9*	8.0	20.4	15.9
COCCNC(=S)Nc1ccc(N2CCOCC2)c(S(=O)(=O)Nc2ccc(Cl)cc2)c1	.	.	.	3.3	.	-8.4	.
COC(=O)C(=O)C1CCc2c(Cl)cc(OC)c(OC)c2C1=O (stereo unspecified)	1.8	-0.2	.	52.0*	3.9	12.1	12.3
C[C@H]1CN([C@@H](C)CO)S(=O)(=O)c2ccc(Br)cc2O[C@H]1CN(C)Cc1ccccc1	.	.	.	75.4*	.	-12.4	-9.2
Cc1ccc(NCCN(C)C)c2c(=O)c3cc(O)ccc3sc12	2.9	3.5	.	18.1	3.0	21.0	.
CCCCCc1ccc(NC(=O)OCCN2C(=O)CCC23CCC(c2ccccc2)CC3)cc1 (stereo unspecified)	.	.	.	-3.6	.	.	.
Cc1ccc(C(=O)Nc2c3c(nn2C(C)(C)C)CS(=O)(=O)C3)cc1C	-0.5	2.4	3.8	5.3	2.7	-2.1	.
O=C(c1ccco1)N(c1ccccn1)c1ccccn1	0.8	-6.2	-7.5	-4.0	4.7	-0.1	.
Cn1c(/N=C/c2c(O)ccc3ccccc23)nc2ccccc21	8.3	2.3	23.1	30.7*	11.8	28.9	4.3
Cc1cccc(N(CC(=O)NCc2ccc3c(c2)OCO3)C(=O)CCC(=O)Nc2ccccn2)c1	8.6	5.9	0.2	39.9*	1.8	3.0	-6.6
O=C(Oc1ccccc1)N1CCCCC1	.	.	.	6.1	.	-3.5	.
CC(C)(C)OC(=O)NCc1ccccc1/C=C/S(=O)(=O)NC1CCCC1	.	.	.	-1.5	.	.	.
Cc1cc2c(c(=O)o1)C(c1ccc([N+](=O)[O-])o1)C(C#N)=C(N)O2 (stereo unspecified)	.	.	18.0	32.1*	.	.	-10.9
CNc1sc(C(=O)c2ccc(F)cc2)c(N)c1-c1nc2ccccc2s1	5.3	6.8	9.7	31.9*	6.7	18.5	68.3*
O=C(NCCc1ccccc1)OCc1cn(-c2ccccc2Cl)nn1	.	.	.	1.1	.	.	.
CC(=O)Oc1cc(C)c(Cl)c2c(OC(C)=O)cc(C(C)=O)c(O)c12	.	.	.	68.2*	.	.	39.4*
Cc1cc(NCc2ccccn2)n2ncc(-c3ccc(Cl)cc3)c2n1	.	.	16.6	48.1*	.	.	63.9*
CC(C)CNS(=O)(=O)/C=C/c1cc2c(cc1CNC(=O)OC(C)(C)C)OCO2	.	.	.	-4.0	.	.	.
CC1CN(c2ncnc3c2c(-c2ccccc2)cn3-c2ccc(F)cc2)CC(C)O1 (stereo unspecified)	-1.8	5.3	-0.1	-2.6	5.9	-18.4	.
CCOC(=O)C1=NOC(C(=O)Nc2nccs2)(C(=O)C2CC2)C1 (stereo unspecified)	.	.	.	0.7	.	.	.
Clc1ccc(-c2nnc(-c3ccccc3Cl)o2)cc1	3.7	-1.5	3.1	4.8	0.8	-13.6	.
